# Where a SMILES comes first, the peptide text is derived from it. [ ]: non-standard residue; d: D form. The star is where a group is joined. Guanidinoacetyl = N=C(N)NCC(=O)*; NMeI = CC[C@H](C)[C@H](NC)C(=O)O; Me2Gly = CN(C)CC(=O)*; Sar = CNCC(=O)O
# Key:
# [1] = system: Rattus norvegicus; assay: Pressor activity in ganglion-blocked vagotomized rat administered as bolus injection relative to [Asp1,Ile8]angiotension 2; type: functional
# How it was run: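 Vagotomized, ganglion-blocked rats received a bolus injection of the analogue. Pressor activity is expressed as percent relative to [Asp¹,Ile⁸]angiotensin II, set at 100.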
# [2] = Antagonist activity at angiotensin 2 receptor in rabbit aortic strip assessed as inhibition of contractile activity; conditions: Oryctolagus cuniculus; read-out: pA2 (converted)
# How it was run: (§1)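 Rabbit aortic strips; the antagonist opposes angiotensin II-induced contraction. pA₂ is the negative log molar antagonist concentration that reduces the effect of a doubled agonist concentration to that of a single one. It is derived as pA₂ = (log K₂)/n, where n is the slope of log(dose ratio − 1) vs. −log antagonist concentration and K₂ is the y-intercept.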
# [3] = species on record: Oryctolagus cuniculus; assay: Binding affinity to angiotensin 2 receptor in rabbit aortic strip; how it was run: as §1
# [4] = system: Rattus norvegicus; assay: Pressor activity in ganglion-blocked vagotomized rat assessed as angiotensin 2 ED20 at 250 ng/kg/min, iv administered as infusion measured during infusion
# [5] = system: Rattus norvegicus; assay: Pressor activity in ganglion-blocked vagotomized rat assessed as rise in blood pressure at 250 ng/kg/min, iv administered as infusion measured after 3 mins relative to control
# [6] = system: Rattus norvegicus; assay: Pressor activity in ganglion-blocked vagotomized rat assessed as rise in blood pressure at 250 ng/kg/min, iv administered as infusion measured after 10 mins relative to control
# [7] = system: Rattus norvegicus; assay: Pressor activity in ganglion-blocked vagotomized rat assessed as rise in blood pressure at 250 ng/kg/min, iv administered as infusion measured after 30 mins relative to control
# [8] = system: Rattus norvegicus; assay: Pressor activity in ganglion-blocked vagotomized rat assessed as rise in angiotensin 2 ED20 at 250 ng/kg/min, iv administered as infusion measured during infusion relative to untreated control
# [9] = system: Rattus norvegicus; assay: Pressor activity in ganglion-blocked vagotomized rat assessed as rise in blood pressure at 250 ng/kg/min, iv administered as infusion measured after 3 mins relative to control; type: functional
# How it was run: (§2)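 Vagotomized, ganglion-blocked rats were infused with the analogue. Rise in blood pressure (mmHg) was read at 3, 10 and 30 min of infusion. Values are mean ± error over several rats per analogue.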
# [10] = system: Rattus norvegicus; assay: Pressor activity in ganglion-blocked vagotomized rat assessed as rise in blood pressure at 250 ng/kg/min, iv administered as infusion measured after 10 mins relative to control; type: functional; how it was run: as §2
# [11] = system: Rattus norvegicus; assay: Pressor activity in ganglion-blocked vagotomized rat assessed as rise in blood pressure at 250 ng/kg/min, iv administered as infusion measured after 30 mins relative to control; type: functional; how it was run: as §2
log K [3],Compound,Ratio [1],Kb [2],ED20 [4],Activity [5],Activity [6],Activity [7],Ratio [8],Activity [9],Activity [10],Activity [11]
2.48,CC[C@H](C)[C@H](NC)C(=O)N[C@@H](CCCNC(=N)N)C(=O)N[C@H](C(=O)N[C@@H](Cc1ccc(O)cc1)C(=O)N[C@H](C(=O)N[C@@H](Cc1cnc[nH]1)C(=O)N1CCC[C@H]1C(=O)N[C@H](C(=O)O)[C@@H](C)O)[C@@H](C)CC)C(C)C (H-[NMeI]RVYIHPT-OH),0.12,20.9 nM,3.59 ng,4.33 mmHg,6.66 mmHg,8.05 mmHg,2.37,,,
2.83,CC[C@H](C)[C@H](NC(=O)[C@H](Cc1ccc(O)cc1)NC(=O)[C@@H](NC(=O)[C@H](CCCNC(=N)N)NC(=O)CN(C)C)C(C)C)C(=O)N[C@@H](Cc1cnc[nH]1)C(=O)N1CCC[C@H]1C(=O)N[C@H](C(=O)O)[C@@H](C)O (Me2Gly-RVYIHPT-OH),0.38,29.5 nM,7.7 ng,,,,4.49,7.5 mmHg,12.57 mmHg,11.71 mmHg
2.83,H-RVYIHPT-OH,0.24,29.5 nM,3.01 ng,0.5 mmHg,1.5 mmHg,4.5 mmHg,1.47,,,

# Further lines, the compound ahead of its results:
Compound,log K [3],Ratio [1],Kb [2],ED20 [4],Activity [5],Activity [6],Activity [7],Ratio [8],Activity [9],Activity [10],Activity [11]
CC[C@H](C)[C@H](NC(=O)[C@H](Cc1ccc(O)cc1)NC(=O)[C@@H](NC(=O)[C@H](CCCN=C(N)N)NC(=O)CNC)C(C)C)C(=O)N[C@@H](Cc1c[nH]cn1)C(=O)N1CCC[C@H]1C(=O)N[C@H](C(=O)O)[C@@H](C)O (H-[Sar]RVYIHPT-OH),8.1,0.6,1.62 nM,44.55 ng,,,,26.9,9.46 mmHg,9.66 mmHg,9.2 mmHg
CC[C@H](C)[C@H](NC(=O)[C@H](Cc1ccc(O)cc1)NC(=O)[C@@H](NC(=O)[C@H](CCCNC(=N)N)NC(=O)CNC)C(C)C)C(=O)N[C@@H](Cc1cnc[nH]1)C(=O)N1CCC[C@H]1C(=O)N[C@H](C(=O)O)[C@@H](C)OC,8.39,0.48,1.74 nM,95.26 ng,,,,62.52,13.82 mmHg,15.88 mmHg,15.06 mmHg
CC[C@H](C)[C@H](NC(=O)[C@H](Cc1ccc(O)cc1)NC(=O)[C@@H](NC(=O)[C@H](CCCNC(=N)N)NC(=O)CNC)C(C)C)C(=O)N[C@@H](Cc1cnc[nH]1)C(=O)N1CCC[C@H]1C(=O)N[C@@H](COC)C(=O)O,5.58,0.49,0.219 nM,37 ng,,,,24.04,15.66 mmHg,16.16 mmHg,11.16 mmHg
CC[C@H](C)[C@H](NC(=O)[C@H](Cc1ccc(O)cc1)NC(=O)[C@@H](NC(=O)[C@H](CCCNC(=N)N)NC(=O)CNC(=N)N)C(C)C)C(=O)N[C@@H](Cc1cnc[nH]1)C(=O)N1CCC[C@H]1C(=O)N[C@H](C(=O)O)[C@@H](C)O (Guanidinoacetyl-RVYIHPT-OH),2.12,0.15,58.9 nM,1.14 ng,0.5 mmHg,0.75 mmHg,3.5 mmHg,1.02,,,

# From ChEMBL document CHEMBL3244219, “Synthesis of [1-sarcosine, 8-O-methylserine]angiotensin II and 1-substituted analogues of [8-threonine]angiotensin II as antagonists of angiotensin II” (J Med Chem, 1977)
